# Compound activity deposited in PubChem BioAssay by several laboratories.
# Compounds with a hit are over-represented: about 2.2% of the library has one in this group of screens.
# NR2E3 ag-1: activates human NR2E3 receptor. Q9Y5X4. CHO-S Gal4-NCOR/VP16-NR2E3 two-hybrid, luciferase. inhibition of corepressor binding, % at 3.98 µM. actives 0.35% (n = 360,000). AID 602229;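 active = inhibition above the mean of all tested compounds plus 3 SD, cut at about 70% in these data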;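 also: 0% = DMSO with NR2E3 transfected cells and 100% = cells lacking NR2E3 construct; higher means lower luciferase signal from less NR2E3 corepressor binding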
# Target sequence (Q9Y5X4 whole entry, looked up, the tested form may be a part): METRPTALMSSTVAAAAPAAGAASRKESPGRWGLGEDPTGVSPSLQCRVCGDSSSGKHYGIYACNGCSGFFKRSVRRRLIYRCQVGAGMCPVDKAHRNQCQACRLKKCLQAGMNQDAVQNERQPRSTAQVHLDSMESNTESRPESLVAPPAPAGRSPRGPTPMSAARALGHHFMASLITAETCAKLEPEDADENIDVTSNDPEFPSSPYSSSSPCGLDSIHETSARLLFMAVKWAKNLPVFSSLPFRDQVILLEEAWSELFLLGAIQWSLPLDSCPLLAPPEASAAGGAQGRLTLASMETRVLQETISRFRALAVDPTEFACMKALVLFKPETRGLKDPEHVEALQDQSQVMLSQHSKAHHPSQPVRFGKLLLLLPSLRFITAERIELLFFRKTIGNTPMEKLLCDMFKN
# GalR3 antag: blocks the human galanin receptor 3. HEK293 GalR3-CNG cAMP membrane potential fluorescence; galR3 body fused to GalR1 C-terminus. inhibition, % at 3 µM. actives 0.44% (n = 360,000);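 active = inhibition above the screen-wide average plus 3 SD, cut at about 13% in these data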;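 also: forskolin and galanin both at EC90 stimulate the cells; cAMP rise reported by CNG channel membrane potential dye signal; 0% = forskolin plus galanin with DMSO and 100% = forskolin alone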
# Target sequence (O60755 1-299 limits assumed): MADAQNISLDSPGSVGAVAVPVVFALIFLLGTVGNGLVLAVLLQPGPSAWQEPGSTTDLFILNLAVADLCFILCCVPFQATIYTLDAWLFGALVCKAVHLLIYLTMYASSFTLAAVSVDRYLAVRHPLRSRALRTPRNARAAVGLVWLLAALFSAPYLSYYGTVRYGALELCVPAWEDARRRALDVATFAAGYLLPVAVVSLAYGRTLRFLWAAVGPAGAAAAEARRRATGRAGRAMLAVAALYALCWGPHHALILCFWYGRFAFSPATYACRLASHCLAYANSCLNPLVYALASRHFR
# NR2E3 ag-2: NR2E3 (human) agonism; Q9Y5X4; GST-NR2E3/biotin-RetCOR TR-FRET, 1536-well; inhibition of corepressor binding, % at 4.78 µM; actives 0.12% (n = 320,000);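 active = percent inhibition above the cutoff of mean plus 3 SD of all tested compounds, set per screening campaign, cut at about 20% in these data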;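 also: 0% = DMSO wells and 100% = biotin wells as full block of FRET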
#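 Format: 1536-well format; test system: GST-NR2E3 and biotin-RetCOR proteins; read-out basis: percent inhibition of TR-FRET ratio; timing: 5 h incubation at 4 °C; detection: time-resolved FRET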
# V-ATPase pHluor: regulators of yeast V-ATPase proton transport. S. cerevisiae, pHLuorin cytosolic pH fluorescence. response, % at 10 µM. actives 0.37% (n = 350,000); in the data active = response mostly above about 7.3%, no sharp cut-off; inactive = mostly below about 5.4%; also: actives read high
# HIV Env fusion: inhibitors of HIV Env-mediated cell fusion; HeLa-JRFL Env/CEM21 cell fusion, luciferase; inhibition, % at 12.3 µM; actives 1.1% (n = 360,000); AID 651610;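 active = mean replicate inhibition score of at least 50 and every replicate individually at or above 50; inconclusive = only one of the two criteria met; inactive = mean below 50 and not all replicates reaching 50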;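 also: 0% = plate neutral controls and 100% = maraviroc near 300 nM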
# FXN GAA850 act: increases GAA850 frataxin promoter reporter activity; HEK293 lucGAA850 FXN promoter luciferase reporter, 24 h; percent of 10 µM SAHA response; activation, % at 6 µM; actives 0.56% (n = 360,000); AID 540364;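 active = activation above the average of all compounds screened plus 3 SD, cutoff fixed separately per campaign, cut at about 7.5% in these data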;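 also: 0% = DMSO wells and 100% = 10 µM SAHA wells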
# Numbers without * were called inactive; u = inconclusive; x = not tested or not shown; [ ] = remark or other dose.
SMILES,NR2E3 ag-1,GalR3 antag,NR2E3 ag-2,V-ATPase pHluor,HIV Env fusion,FXN GAA850 act
C[C@@H]1CN([C@H](C)CO)C(=O)Cc2cc(NC(=O)NC3CCCCC3)ccc2O[C@H]1CN(C)Cc1ccc(Oc2ccccc2)cc1,x,x,x,x,12.0[16.7 µM],x
O=C(CN1CCCCC1)N1CCCc2c1c(=O)oc1ccc(OCc3ccccc3)cc21,-3.9,-4.5,4.3,-0.8,-39.2,0.0
O=C(Nc1ccc(C(F)(F)F)cc1)N[C@@H]1CC[C@@H](CCn2cc(C3(O)CCCC3)nn2)O[C@H]1CO,x,x,x,x,0.1[16.7 µM],x
CC(C)(C)n1nnnc1C(c1ccccn1)N(Cc1ccccc1)Cc1ccc(Cl)cc1 (stereo not drawn),-11.4,-8.0,2.1,1.8,127.4*,7.2
C[C@@H]1CN([C@@H](C)CO)C(=O)Cc2cc(NS(=O)(=O)c3ccc(Cl)cc3)ccc2O[C@@H]1CN(C)S(=O)(=O)c1ccccc1,x,x,x,x,6.6[16.7 µM],x
C[C@@H]1CN([C@H](C)CO)C(=O)c2cccc(NC(=O)c3ccncc3)c2O[C@@H]1CN(C)Cc1ccc(C(=O)O)cc1,-16.0,-2.5,x,2.5,113.9*,-0.3
COc1ccc(-c2csc(Nc3cccc(C)n3)n2)cc1,-168.0,-12.4,0.2,-2.9,-231.6,6.5
C[C@H](CO)N1C[C@H](C)[C@@H](CN(C)S(=O)(=O)c2ccc(F)cc2)Oc2ccc(NS(=O)(=O)c3cn(C)cn3)cc2CC1=O,x,x,x,x,64.1*[16.7 µM],x
CCCc1cc(C(=O)NCc2ccc(OC)cc2)no1,-64.6,x,1.0,0.3,84.5*,3.5
Cc1ccccc1C(=O)N[C@H](C(=O)N1CCC[C@H]1C(=O)NCc1ccccc1)c1ccccc1,x,-8.0,x,x,55.9*,x
Cc1noc(C)c1NC(=O)N[C@H]1CC[C@@H](CC(=O)Nc2ccccc2)O[C@@H]1CO,x,x,x,x,8.5[16.7 µM],x
O=C(Nc1ccc(F)cc1)N[C@H]1CC[C@@H](CCNS(=O)(=O)c2cccc(Cl)c2)O[C@@H]1CO,x,x,x,x,-12.5[16.7 µM],x
COc1ccc([C@@H]2[C@@H]3C(=O)N(C(C)(C)C)C(=O)[C@@H]3[C@]3(Cc4ccccc4)C(=O)N(c4cccc(C)c4)C(=O)N23)cc1,-12.5,-5.7,4.7,-2.4,18.9,-1.6
Cc1ccc(Cl)cc1NC(=O)NCc1cccnc1,12.1,1.6,x,2.8,-3.6,-0.8
CC(C)(C)NC(=O)CSc1nc(-c2ccccc2)c(-c2ccccc2)[nH]1,14.3,-8.4,0.5,2.8,63.8*,0.5
NC(=S)c1ccc(OCCCc2ccccc2)cc1,-72.8,-3.3,x,1.2,70.3*,3.6
CCC(=O)Nc1ccc2c(c1)OC[C@H](C)N(C(=O)NC(C)C)C[C@H](C)[C@@H](OC)CN(C)C2=O,x,x,x,x,-3.8[16.7 µM],x
c1cc2c(cc1C1=NNC(=NC3CC3)SC1)OCCO2,0.2,0.8,-1.2,2.9,65.4*,-13.3
C[C@@H]1CN([C@H](C)CO)C(=O)c2cc(C#CCc3ccccc3)cnc2O[C@@H]1CN(C)Cc1ccc(C(=O)O)cc1,x,x,x,x,-25.9[16.7 µM],x
COc1ccc(NC(=O)Nc2ccc3c(c2)C(=O)N([C@H](C)CO)C[C@H](C)[C@H](CN(C)Cc2ccccc2)OCCCC[C@H](C)O3)cc1,x,x,x,x,73.9*[16.7 µM],x
COc1cc(NC2c3ccccc3C(=O)N2Cc2ccccc2)cc(OC)c1OC (stereo not drawn),0.7,-3.7,2.8,-2.2,72.5*,6.2
COc1cccc(Cn2c(NCC(C)C)nc3c2c(=O)n(C)c(=O)n3C)c1,-15.8,-5.7,4.4,1.6,-39.2,1.9
CCOc1ccc(N2C(=O)CS(=O)(=O)C2c2ccccc2)cc1 (stereo not drawn),x,x,x,x,19.0[16.7 µM],x
Cc1ccc(C)c(-c2cc(C(=O)Nc3sc(C)c(C)c3C(N)=O)c3ccccc3n2)c1,-18.5,-1.8,0.6,-1.0,88.5*,-0.9
COc1ccc(N2CCN(C(=O)c3ccc4c(c3)CCN4S(=O)(=O)c3ccccc3)CC2)cc1,9.6,-4.7,-0.2,2.8,5.5,1.3
SMILES,NR2E3 ag-1,GalR3 antag,NR2E3 ag-2,V-ATPase pHluor,HIV Env fusion,FXN GAA850 act
O=C(Cn1cc(C(=O)c2cccs2)c2ccccc21)NCc1ccc2c(c1)OCO2,-2.2,x,3.2,1.7,56.5*,-2.1
CCOC(=O)C1CCCc2c1[nH]c1ccc(Cl)cc21 (stereo not drawn),9.3,1.2,-2.7,-2.9,9.2,-6.7
CCCCCCNC(=O)CNC(=S)N(Cc1cccs1)C1CCCCC1,-7.0,-11.4,4.7,2.5,58.8*,1.9
COc1ccc(S(=O)(=O)Nc2ccc3c(c2)C(=O)N([C@H](C)CO)C[C@@H](C)[C@@H](CN(C)Cc2ccc(C(F)(F)F)cc2)OCCCC[C@H](C)O3)cc1,x,x,x,x,73.9*[16.7 µM],x
CN(CCc1ccccc1)C(c1ccnc2ccccc12)c1nnnn1-c1ccc2c(c1)OCCO2 (stereo not drawn),-26.2,-5.9,x,x,60.2*,x
CN(C)CCCNC(=O)C[C@@H]1CC[C@H]2[C@H](COc3ccc(NS(C)(=O)=O)cc3C(=O)N2C)O1,x,x,x,x,-1.4[16.7 µM],x
Cc1cc(Cl)c(S(=O)(=O)NC(C(=O)O)C(C)C)cc1OCC(=O)NC1CCCCC1 (stereo not drawn),-8.0,1.8,-4.2,-1.5,17.3,-2.3
Cc1ccccc1OCC(=O)NC1=NCCS1,-64.8,-4.8,-1.3,16.6*,-59.1,2.3
CO[C@@H]1CN(C)C(=O)c2cc(NC(=O)c3ccccc3)ccc2OC[C@@H](C)NC[C@H]1C,x,x,x,x,-1.4[16.7 µM],x
C[C@@H]1CN([C@@H](C)CO)C(=O)c2cccc(NC(=O)Nc3ccc(C(F)(F)F)cc3)c2O[C@H]1CN(C)Cc1ccc(Oc2ccccc2)cc1,x,x,x,x,69.1*[16.7 µM],x
O=C(NCC[C@@H]1CC[C@@H](NC(=O)C2CCCC2)[C@H](CO)O1)Nc1ccc(Cl)cc1,x,x,x,x,-6.1[16.7 µM],x
C=CCc1c(C)nc(C)nc1N/N=C/c1ccc(F)cc1,-10.7,-2.5,0.8,-0.7,x,-1.1
Cc1cccc(OCC(O)Cn2ccnc2C)c1 (stereo not drawn),14.8,0.2,-2.4,13.2*,-13.1,0.6
C=CC[C@H](CC(=O)N(CCO)Cc1ccccc1)C(=O)NC[C@@H](OC(=O)[C@@H](CC=C)Cc1ccc(F)cc1)c1ccccc1,13.3,-6.0,x,1.6,-124.3,-11.9
C[C@H](CO)N1C[C@H](C)[C@H](CN(C)S(=O)(=O)c2ccccc2)Oc2ccc(NS(=O)(=O)c3cccs3)cc2CC1=O,x,x,x,x,63.9*[16.7 µM],x
COC(=O)CC#N,-9.7,1.8,0.0,0.3,x,1.8
